Test results taken from ChEMBL document CHEMBL3352055, “Synthesis and structure-activity relationship studies of small molecule disruptors of EWS-FLI1 interactions in Ewing's sarcoma” (J Med Chem, 2014).
Activity calls are given as the source filed them. No cut-off for these calls is given here.

Tests used:
[1] = Growth inhibition of human TC32 cells harboring EWS-FLI1 fusion protein after 3 days by WST1 assay; assay type: functional; details: TC-32, 72 h
Outline: (§1)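 Cells plated at 5000–15000 per well in colorless medium. TC32 and TC71 grown in RPMI with 10% FBS and 1% HEPES; PANC1 in DMEM with 10% FBS. Compounds or DMSO vehicle added the day after plating. Viable cells measured by MTT or WST-1 after 3 days. GI50 from nonlinear regression.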

[2] = Growth inhibition of human PANC1 cells after 3 days by WST1 assay; assay type: cell-based, PANC-1; outline: as §1
[3] = Growth inhibition of human TC71 cells harboring EWS-FLI1 fusion protein after 3 days by WST1 assay; assay type: functional; details: TC-71, 72 h; outline: as §1
[4] = Cytotoxicity against african green monkey COS7 cells after 48 hrs by WST1 assay; assay type: cell-based; details: chlorocebus aethiops, cos-7, 48 h
Outline: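 COS7 cells (monkey kidney, lacking EWS-FLI1) grown in DMEM with 10% FBS. Compound exposure for 48 h, with viability read by WST proliferation assay.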

[5] = molecular target: Friend leukemia integration 1 transcription factor (Proto-oncogene Fli-1)/RNA-binding protein EWS (Homo sapiens) (UniProt Q01844+Q01543); test: (§2) Inhibition of transcriptional activity of full-length EWS-FLI1 (unknown origin) expressed in COS7 cells by NR0B1-luciferase reporter gene assay; assay type: cell-based; details: COS-7
Outline: (§3)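 COS7 cells transiently co-transfected with an NR0B1 luciferase reporter carrying EWS-FLI1 binding sites plus full-length EWS-FLI1 or empty pCI-neo vector. Treated 1.5 h after transfection with 0.05–15 μM compound or DMSO. Luciferase read 20 h later, quadruplicate wells, mean ± SD. IC50 from sigmoidal dose–response fit.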

[6] = molecular target: T1, Friend leukemia integration 1 transcription factor (Proto-oncogene Fli-1)/RNA-binding protein EWS (Homo sapiens, UniProt Q01543+Q01844); test: as §2; assay type: cell-based, COS-7; outline: as §3
T1 sequence (Q01844 whole entry): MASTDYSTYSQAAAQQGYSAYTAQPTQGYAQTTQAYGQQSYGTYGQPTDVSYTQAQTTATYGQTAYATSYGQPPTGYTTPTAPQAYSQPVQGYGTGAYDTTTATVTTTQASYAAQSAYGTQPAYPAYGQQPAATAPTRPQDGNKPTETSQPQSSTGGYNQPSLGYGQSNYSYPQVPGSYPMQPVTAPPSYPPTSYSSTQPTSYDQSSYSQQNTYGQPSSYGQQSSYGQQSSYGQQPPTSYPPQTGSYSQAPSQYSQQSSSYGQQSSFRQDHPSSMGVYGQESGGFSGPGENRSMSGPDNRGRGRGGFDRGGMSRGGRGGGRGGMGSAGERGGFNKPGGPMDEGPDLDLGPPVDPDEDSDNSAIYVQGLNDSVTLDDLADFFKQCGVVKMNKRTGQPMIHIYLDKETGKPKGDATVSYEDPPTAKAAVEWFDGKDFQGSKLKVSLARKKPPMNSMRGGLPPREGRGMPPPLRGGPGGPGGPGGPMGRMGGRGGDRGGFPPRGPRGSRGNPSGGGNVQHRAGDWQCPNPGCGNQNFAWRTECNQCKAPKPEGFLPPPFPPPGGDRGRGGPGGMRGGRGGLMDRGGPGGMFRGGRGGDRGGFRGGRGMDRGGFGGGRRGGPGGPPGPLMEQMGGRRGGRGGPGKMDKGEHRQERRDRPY
T1 sequence (Q01543 whole entry): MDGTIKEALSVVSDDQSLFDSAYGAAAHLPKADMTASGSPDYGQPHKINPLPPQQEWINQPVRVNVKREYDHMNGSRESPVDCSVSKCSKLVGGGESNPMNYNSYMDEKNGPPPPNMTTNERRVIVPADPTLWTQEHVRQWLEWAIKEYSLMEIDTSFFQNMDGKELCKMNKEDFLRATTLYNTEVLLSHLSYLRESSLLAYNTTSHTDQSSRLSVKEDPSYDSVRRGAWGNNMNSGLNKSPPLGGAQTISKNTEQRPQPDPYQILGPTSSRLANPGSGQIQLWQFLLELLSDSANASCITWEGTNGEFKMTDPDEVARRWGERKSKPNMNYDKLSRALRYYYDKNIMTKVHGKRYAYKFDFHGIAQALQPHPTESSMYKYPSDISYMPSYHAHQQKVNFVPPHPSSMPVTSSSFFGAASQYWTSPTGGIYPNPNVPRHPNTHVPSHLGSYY

[7] = molecular target: T1, Friend leukemia integration 1 transcription factor (Proto-oncogene Fli-1)/RNA-binding protein EWS; test: Binding affinity to purified recombinant EWS-FLI1 (unknown origin) after 1 hr by colorimetric phosphatase assay; assay type: protein assay
Outline: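 His-tagged EWS-FLI1 expressed in BL21 (1 mM IPTG, 2 h at 27 °C) and purified from inclusion bodies by Ni column with on-column refolding. Plates coated overnight with 20 nM protein and blocked with 4% BSA for 1 h at RT. Biotin conjugate (1–100 μM) incubated 1 h, then HRP-streptavidin 1:5000 for 1 h at RT. Phosphatase substrate read at 405 nm. BSA-coated wells used as control. Kd taken from the saturation curve.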

SMILES	GI50 [1] [µM]	GI50 at 72 h [2] [µM]	GI50 [3] [µM]	Activity [4]	inhibition activity (qualitative call) [5]	IC50 [6] [µM]	Kd [7] [µM]
O=C(CC1(O)C(=O)Nc2c(Cl)ccc(Cl)c21)c1ccc(I)cc1 (stereo not given)	> 10	> 10	> 10	–	–	–	–
COc1ccc(C(=O)CC2(O)C(=O)Nc3c(Cl)ccc(Cl)c32)cc1 (stereo not given)	0.94	> 10	0.92	Non-toxic	Dose-dependent effect	0.35	–
CN(C)c1ccc(C(=O)CC2(O)C(=O)Nc3c(Cl)ccc(Cl)c32)cc1 (stereo not given)	0.26	> 10	0.4	–	–	0.15	–
CC(C)Oc1ccc(C(=O)CC2(O)C(=O)Nc3c(Cl)ccc(Cl)c32)cc1 (stereo not given)	> 10	> 10	> 10	–	–	–	–
COc1ccc(C(=O)CC2(O)C(=O)Nc3cccc(Cl)c32)cc1 (stereo not given)	> 10	> 10	> 10	–	–	–	–
N#Cc1ccc(C(=O)CC2(O)C(=O)Nc3c(Cl)ccc(Cl)c32)cc1 (stereo not given)	> 10	> 10	> 10	–	–	–	–
Nc1ccc(C(=O)CC2(O)C(=O)Nc3c(Cl)ccc(Cl)c32)cc1 (stereo not given)	> 10	> 10	> 10	–	–	–	–
O=C(CC1(O)C(=O)Nc2c(Cl)ccc(Cl)c21)c1ccccc1 (stereo not given)	> 10	> 10	> 10	–	–	–	–
CSc1ccc(C(=O)CC2(O)C(=O)Nc3c(Cl)ccc(Cl)c32)cc1 (stereo not given)	0.98	> 10	0.91	–	–	0.33	–
O=C(CC1(O)C(=O)Nc2c(Cl)ccc(Cl)c21)c1ccc(Oc2ccccc2)cc1 (stereo not given)	> 10	> 10	> 10	–	–	–	–
COc1ccc(C(=O)CC2(O)C(=O)Nc3ccc(Cl)cc32)cc1 (stereo not given)	> 10	> 10	> 10	–	–	–	–
O=C(CC1(O)C(=O)Nc2c(Cl)ccc(Cl)c21)c1ccc(C(F)(F)F)cc1 (stereo not given)	2.9	11	6.9	–	–	–	–
COc1ccc(C(=O)CC2(OC)C(=O)N(C)c3c(Cl)ccc(Cl)c32)cc1 (stereo not given)	> 10	> 10	> 10	–	Active	–	–
COc1ccc(C(=O)CC2(O)C(=O)Nc3cc(Cl)c(Cl)cc32)cc1 (stereo not given)	> 10	> 10	> 10	–	–	–	–
COc1ccc(C(=O)CC2(O)C(=O)N(c3ccccc3)c3c(Cl)ccc(Cl)c32)cc1 (stereo not given)	> 10	> 10	> 10	–	–	–	–
COc1ccc(C(=O)CC2(O)C(=O)N(C)c3c(Cl)ccc(Cl)c32)cc1 (stereo not given)	2.2	> 10	> 10	–	Active	–	–
COc1ccc(C(=O)CC2(O)C(=O)Nc3c(F)ccc(F)c32)cc1 (stereo not given)	> 10	> 10	> 10	–	–	–	–

SMILES	GI50 [1] [µM]	GI50 at 72 h [2] [µM]	GI50 [3] [µM]	Activity [4]	inhibition activity (qualitative call) [5]	IC50 [6] [µM]	Kd [7] [µM]
COc1cccc(C(=O)CC2(O)C(=O)Nc3c(Cl)ccc(Cl)c32)c1 (stereo not given)	> 10	> 10	> 10	–	–	–	–
COc1ccc(C(=O)CC2(O)C(=O)Nc3c(Cl)cccc32)cc1 (stereo not given)	> 10	> 10	> 10	–	–	–	–
COc1cc(OC)cc(C(=O)CC2(O)C(=O)Nc3c(Cl)ccc(Cl)c32)c1 (stereo not given)	9	> 10	> 10	–	–	–	–
CNc1ccc(C(=O)CC2(O)C(=O)Nc3c(Cl)ccc(Cl)c32)cc1 (stereo not given)	0.34	> 10	0.39	–	–	0.18	–
CN(C(=O)CCCCCNC(=O)CCCC[C@H]1SCC2NC(=O)NC21)c1ccc(C(=O)CC2(O)C(=O)Nc3c(Cl)ccc(Cl)c32)cc1 (stereo not given in full)	–	–	–	–	–	–	4.8
COc1ccc(C(=O)CC2(O)C(=O)Nc3c(Cl)ccc(Cl)c32)c(OC)c1OC (stereo not given)	2.7	> 10	4.4	–	–	–	–
CCOc1ccc(C(=O)CC2(O)C(=O)Nc3c(Cl)ccc(Cl)c32)cc1 (stereo not given)	2.7	> 10	3.57	–	Active	–	–
COc1ccc(C(=O)CC2(O)C(=O)Nc3ccccc32)cc1 (stereo not given)	> 10	> 10	> 10	–	–	–	–
O=C(CC1(O)C(=O)Nc2c(Cl)ccc(Cl)c21)c1ccc(F)cc1 (stereo not given)	> 10	> 10	> 10	–	–	–	–
COc1ccc(C(=O)CC2(OC)C(=O)Nc3c(Cl)ccc(Cl)c32)cc1 (stereo not given)	> 10	> 10	> 10	–	inactive	–	–
COc1ccccc1C(=O)CC1(O)C(=O)Nc2c(Cl)ccc(Cl)c21 (stereo not given)	> 10	> 10	> 10	–	inactive	–	–
COc1ccc(C(=O)CC2(O)C(=O)Nc3c(C)ccc(C)c32)cc1 (stereo not given)	> 10	> 10	> 10	–	–	–	–
Cc1ccc(C(=O)CC2(O)C(=O)Nc3c(Cl)ccc(Cl)c32)cc1 (stereo not given)	> 10	> 10	> 10	–	–	–	–
COc1ccc(C(=O)CC2(O)C(=O)Nc3c(OC)ccc(OC)c32)cc1 (stereo not given)	1	> 10	0.94	–	–	0.77	–
COc1ccc(C(=O)CC2(O)C(=O)Nc3c(Cl)ccc(Cl)c32)c(OC)c1 (stereo not given)	2.6	> 10	2.8	–	Active	–	–
COc1cccc(C(=O)CC2(O)C(=O)Nc3c(Cl)ccc(Cl)c32)c1OC (stereo not given)	> 10	> 10	> 10	–	–	–	–
